Rows were chosen to be rich in hits. Some 2.9% of all compounds tested hit in one or more screens of this group.
Env fusion inh: blocks HIV Env-driven cell-cell fusion. HeLa-JRFL Env/CEM21 cell fusion, luciferase. inhibition, % at 12.3 µM. actives 1.1% (n = 360,000). AID 651610;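 active means mean replicate inhibition score of at least 50 and every replicate individually at or above 50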;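 further: 0% = plate neutral controls and 100% = maraviroc near 300 nM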
PAX8 reporter: PAX8 transcriptional activity inhibition | actives 1.2% (n = 360,000) | RMG-I TPO-luciferase reporter, SteadyGlo, 24 h | inhibition, % at 12.6 µM;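 active means mean replicate inhibition at least 60% with every replicate also reaching 60%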;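 further: luciferase light reporting Pax8 driven TPO promoter activity; plate controls were median of neutral control wells for no effect and mitoxantrone controls for full effect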
dFosB activator: mouse delta FosB homodimer activation; P13346; purified delta FosB, TAMRA-CDK5 oligo fluorescence polarization; percent of positive-control signal above neutral wells; activation, % at 25 µM; actives 0.99% (n = 340,000);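 active means mean activation above about 17%, with every replicate also reaching it, limit read from the data, passing the limit was not always enough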
GSIS activator: primary screen for activators of insulin secretion dependent on glucose, INS-1E cells, GLuc reporter luminescence. actives 0.61% (n = 370,000). activation, % at 16.6 µM. INS-1E GLuc reporter insulin secretion, 2-3 h. AID 743287;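 active means lowest replicate activation of at least 40%, so every replicate reaches that level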;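 further: 0% = median of neutral control wells and 100% = median of IBMX positive control wells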
CDK5 inh: inhibitors of human CDK5/p35 kinase; Q00535+Q15078; Recombinant CDK5/p35, ADP-Glo luminescence, 60 min; inhibition, % at 10 µM; actives 0.01% (n = 330,000);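 active means highest replicate inhibition of at least 50% and at least 75% of replicates reaching 50%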;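 further: plate controls were DMSO neutral control for no effect and GW8510 at 10 µM for full effect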
Target sequence (Q00535 whole entry, looked up): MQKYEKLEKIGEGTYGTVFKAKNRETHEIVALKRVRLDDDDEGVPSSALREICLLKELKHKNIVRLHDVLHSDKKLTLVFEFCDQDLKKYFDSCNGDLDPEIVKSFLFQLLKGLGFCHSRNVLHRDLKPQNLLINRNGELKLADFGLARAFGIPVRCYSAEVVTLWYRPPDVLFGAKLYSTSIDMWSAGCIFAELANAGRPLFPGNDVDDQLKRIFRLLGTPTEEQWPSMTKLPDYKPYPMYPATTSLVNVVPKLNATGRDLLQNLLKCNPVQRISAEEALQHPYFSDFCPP
Target sequence (Q15078 whole entry, looked up): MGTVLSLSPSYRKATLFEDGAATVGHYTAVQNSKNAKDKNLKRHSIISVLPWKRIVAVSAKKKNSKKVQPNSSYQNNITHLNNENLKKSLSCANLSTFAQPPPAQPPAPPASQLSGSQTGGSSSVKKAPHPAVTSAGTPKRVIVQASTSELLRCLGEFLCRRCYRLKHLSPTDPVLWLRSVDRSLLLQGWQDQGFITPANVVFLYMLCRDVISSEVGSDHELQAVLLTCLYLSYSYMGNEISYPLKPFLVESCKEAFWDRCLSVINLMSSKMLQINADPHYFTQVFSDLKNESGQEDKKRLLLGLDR
Cneo AK release: Cryptococcus neoformans lysis via adenylate kinase release | C. neoformans lysis, adenylate kinase release luminescence, 4 h; normalised: neutral wells 0, clomiphene wells 100 | lysis activity, % at 15 µM | actives 0.2% (n = 360,000);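 active means mean lysis activity across replicates of at least 80%, whatever share of replicates individually reach that level; inactive means mean lysis activity below 80%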
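Signal: Adenylate kinase release luminescence | Assay system: Log-phase Cryptococcus neoformans yeast cells | Input: Cells at 5 × 10^6 per mL | Buffer or medium: Fresh YPD growth medium | Compound: Single dose | Schedule: Static 4 h at 37 °C with compound, 1 h detection | Controls: Clomiphene | Read-out: Luminescence rise reflecting yeast cell lysis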
* marks the source's active call; other numbers are inactive results; [ ] = remark or other dose.

CO[C@@H]1CN(C)C(=O)c2ccc(NC(=O)c3ccc4c(c3)OCO4)cc2OC[C@@H](C)NC[C@@H]1C was read as PAX8 reporter -13.5, GSIS activator 5.6 and Cneo AK release 12.3.
`O=C(NCc1cc(Cl)cc(Cl)c1)c1ccc2nc([C@@H]3O[C@H](CO)[C@@H](O)[C@H]3O)[nH]c2c1` gave Env fusion inh 5.9, PAX8 reporter -7.6, GSIS activator 55.8* and Cneo AK release 0.3.
`COc1ccc(OCC(=O)N2CCN(S(=O)(=O)c3ccccc3[N+](=O)[O-])CC2)cc1` gave Env fusion inh 4.9, PAX8 reporter 23.7, dFosB activator -5.9, GSIS activator -29.6 and CDK5 inh 1.4.
`O=C(C[C@H]1C=C[C@@H](NC(=O)c2ccccc2)[C@H](CO)O1)NCc1ccncn1` gave Env fusion inh -0.6[16.7 µM], PAX8 reporter -3.0, GSIS activator 24.7 and Cneo AK release 0.0.
For CCC(C)NC(=O)C1CCCN(S(=O)(=O)c2ccc3c(c2)CC(C)N3C(C)=O)C1 (stereo not given) the results were Env fusion inh 58.7*, PAX8 reporter -2.3, dFosB activator -16.0, GSIS activator -17.8, CDK5 inh -1.7 and Cneo AK release -0.8.
Screening CCOC(=O)c1c(NC(=O)CN2C(=O)NC3(CCCCC3C)C2=O)sc(C)c1C (stereo not given) returned Env fusion inh 15.0, PAX8 reporter 15.9, dFosB activator -20.3, GSIS activator -24.6, CDK5 inh -0.1 and Cneo AK release 1.2.
CO[C@H]1CN(C)C(=O)c2cc(NC(=O)c3ccc4c(c3)OCO4)ccc2OC[C@@H](C)N(CC2CC2)C[C@H]1C was read as Env fusion inh 14.9[16.7 µM], PAX8 reporter 20.5, GSIS activator 1.2 and Cneo AK release 90.3*.
NC(=O)C1CCN(CC(=O)NC2CCCc3ccccc32)CC1 (stereo not given) was read as Env fusion inh -2.7, PAX8 reporter 16.2, dFosB activator -0.4, GSIS activator 5.4 and CDK5 inh 0.6.
Screening CCCC(=O)N1C[C@@H]2[C@H](c3ccccc31)[C@H](CO)N2C(=O)Nc1ccc(F)cc1 returned PAX8 reporter 14.3, GSIS activator 3.2 and Cneo AK release 2.0.
`O=[N+]([O-])c1ccc(NN=Cc2ccc(O)cc2O)nc1` gave Env fusion inh -42.5, PAX8 reporter 15.2, dFosB activator 3.8, GSIS activator -3.0, CDK5 inh -0.7 and Cneo AK release -0.1.
Screening CC(=O)Nc1sc2c(c1-c1nc3ccccc3s1)CCN(C(C)C)C2 returned dFosB activator 35.4*, CDK5 inh 0.5 and Cneo AK release -5.1.
Screening C[C@H](CO)N1C[C@H](C)[C@H](CN(C)C(=O)Nc2ccc3c(c2)OCO3)Oc2c(NS(C)(=O)=O)cccc2C1=O returned Env fusion inh -21.0[16.7 µM], GSIS activator 11.5 and Cneo AK release -1.3.
`CCCCCCCN(c1ccccc1)[C@@H]1C[C@H]2CCCC(=O)N3CC[C@@H](C1)[C@@H]23` gave Env fusion inh 73.6*, PAX8 reporter 56.4, dFosB activator -12.2, GSIS activator 13.9, CDK5 inh -0.2 and Cneo AK release -1.6.
Screening O=C(N/N=C/c1c(O)n(-c2ccccc2Cl)c(=O)c2ccccc12)c1cccnc1 returned Env fusion inh 20.4, PAX8 reporter 4.3, dFosB activator -7.7, GSIS activator 0.1 and CDK5 inh -0.3.
`COc1ccc(NC(=O)Nc2ccc3c(c2)CC(=O)N([C@H](C)CO)C[C@H](C)[C@@H](CN(C)Cc2ccc(Oc4ccccc4)cc2)O3)cc1` gave Env fusion inh -1.0[16.7 µM], PAX8 reporter 69.2*, GSIS activator 16.1 and Cneo AK release -2.4.
C[C@H]1CN([C@@H](C)CO)C(=O)c2cc(NC(=O)Cc3cn(C)c4ccccc34)ccc2O[C@@H]1CN(C)S(=O)(=O)c1ccccc1 was read as Env fusion inh 0.1[16.7 µM], PAX8 reporter 10.9, GSIS activator -15.7 and Cneo AK release -3.1.
C[C@@H]1CN([C@@H](C)CO)S(=O)(=O)c2ccc(C#CCN(C)C)cc2O[C@H]1CN(C)C(=O)CC1CC1 was read as Env fusion inh -30.9[16.7 µM], PAX8 reporter 8.7, GSIS activator 2.4 and Cneo AK release 3.7.
`C=C1C(=O)[C@]23C[C@H]1CC[C@H]2[C@]1(C)[C@@H](OC(C)=O)CC[C@@](C)(C(=O)OC)[C@H]1C[C@@H]3OC(C)=O` gave Env fusion inh -14.7, PAX8 reporter 116.7*, GSIS activator 38.7 and Cneo AK release -2.6.
Screening Cc1noc(C)c1S(=O)(=O)Nc1ccc2c(c1)CC(=O)N([C@H](C)CO)C[C@@H](C)[C@@H](CN(C)Cc1ccc(C(F)(F)F)cc1)O2 returned Env fusion inh 25.6[16.7 µM], GSIS activator -5.4 and Cneo AK release -3.8.
Screening C[C@@H]1CN([C@@H](C)CO)C(=O)Cc2cc(NC(=O)CCCN(C)C)ccc2O[C@H]1CN(C)Cc1ccncc1 returned Env fusion inh 5.3[16.7 µM], PAX8 reporter -21.9 and GSIS activator 13.7.
`CN(C)CC(=O)N1CCCCN2[C@@H](CO)[C@@H](c3ccc(/C=C/c4ccccc4)cc3)[C@@H]2C1` gave PAX8 reporter 72.1*, GSIS activator 7.2 and Cneo AK release 60.3.
Screening COc1ccc(C(=O)N/N=C(\C)c2ccccn2)cc1OC returned Env fusion inh 5.4, PAX8 reporter 69.7*, dFosB activator -18.9, GSIS activator 18.8, CDK5 inh -4.1 and Cneo AK release 1.7.
For O=c1oc2cc(OCc3c(F)cccc3Cl)ccc2cc1-c1ccccn1 the results were dFosB activator -1.8 and CDK5 inh -0.8.
For O=C(NN1C(=O)/C(=C\c2cccnc2)SC1=S)C(c1ccccc1)c1ccccc1 the results were Env fusion inh 5.9, PAX8 reporter 3.1, dFosB activator -3.4, GSIS activator 9.8, CDK5 inh 0.0 and Cneo AK release 9.5.
O=C(C[C@@H]1CC[C@@H](NC(=O)CN2CCOCC2)[C@@H](CO)O1)NCCc1ccccc1 was read as Env fusion inh 15.0[16.7 µM], PAX8 reporter -5.3, GSIS activator 11.7 and Cneo AK release -0.1.
Screening COc1ccc(-c2nc3ccccc3s2)cc1O returned Env fusion inh -57.2, PAX8 reporter 74.2*, dFosB activator 5.1, CDK5 inh 2.6 and Cneo AK release -9.0.
`Cc1cccc(NC(=O)c2cc(-c3ccc(C)c(C)c3O)n[nH]2)c1` gave Env fusion inh -50.0, PAX8 reporter -119.9, dFosB activator 32.6*, GSIS activator -4.8, CDK5 inh -0.1 and Cneo AK release -2.3.
O=C(Nc1nnc(-c2ccc(Cl)cc2)o1)NC1CCCCC1 was read as dFosB activator 4.1, GSIS activator 59.0*, CDK5 inh 1.3 and Cneo AK release -14.7.
CC(C)NC(=O)NCC[C@H]1CC[C@@H](NC(=O)CN(C)C)[C@@H](CO)O1 was read as Env fusion inh 0.2[16.7 µM], PAX8 reporter -0.4, GSIS activator 4.2 and Cneo AK release -0.1.

Source: PubChem (Broad Institute)
